Tests used:
[1] = molecular target: T1, 5-hydroxytryptamine receptor 1D (Homo sapiens, UniProt P28221); test: Displacement of [3H]5-HT binding to cloned human 5-hydroxytryptamine 1D receptor stably expressed in CHO cells; format: cell-based
Outline: (§1)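 Membranes from thawed CHO cells with human 5-HT1B or 5-HT1D, washed in 50 mM Tris-HCl pH 7.7, preincubated 10 min at 37 °C to remove endogenous 5-HT. Buffer holds 0.1% ascorbate, 10 μM pargyline and 4 mM CaCl2. Uses 2.0 nM [3H]5-HT, 30 min at 37 °C; 10 μM 5-HT defines nonspecific binding. Filtration; IC50 by nonlinear regression; duplicates, 2–5 occasions.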

[2] = molecular target: 5-hydroxytryptamine receptor 1B (Homo sapiens, UniProt P28222); test: Displacement of [3H]5-HT binding to cloned 5-hydroxytryptamine 1B receptor stably expressed in CHO cells; format: cell-based; outline: as §1
[3] = Ratio of IC50 for human 5-HT1B to human 5-HT1D receptors
[4] = molecular target: T1, 5-hydroxytryptamine receptor 1D; test: Maximum stimulation of [35S]GTP-gamma-S, binding in CHO cells expressing human 5-HT-1d relative to 5-HT; format: functional, cell-based
Outline: (§2)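 Membranes from thawed CHO cells with human 5-HT1D, prepared in ice-cold 20 mM Hepes/EDTA at pH 7.4, spun at 40000g. Assay buffer: 100 mM NaCl, 10 mM MgCl2, 0.1% ascorbate, 10 μM pargyline. GDP 100 μM plus drug, 20 min at 30 °C, then ice 15 min. Then 100 pM [35S]GTPγS, 30 min at 30 °C, filtration. Emax is taken as % of maximal 5-HT response; duplicates, 2–5 occasions.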

[5] = molecular target: T1, 5-hydroxytryptamine receptor 1D; test: Agonist-induced [35S]- GTPgammaS binding in CHO cells stably transfected with 5-hydroxytryptamine 1D receptor; format: cell-based; outline: as §2

Chain of 5-hydroxytryptamine receptor 1B (P28222 whole entry): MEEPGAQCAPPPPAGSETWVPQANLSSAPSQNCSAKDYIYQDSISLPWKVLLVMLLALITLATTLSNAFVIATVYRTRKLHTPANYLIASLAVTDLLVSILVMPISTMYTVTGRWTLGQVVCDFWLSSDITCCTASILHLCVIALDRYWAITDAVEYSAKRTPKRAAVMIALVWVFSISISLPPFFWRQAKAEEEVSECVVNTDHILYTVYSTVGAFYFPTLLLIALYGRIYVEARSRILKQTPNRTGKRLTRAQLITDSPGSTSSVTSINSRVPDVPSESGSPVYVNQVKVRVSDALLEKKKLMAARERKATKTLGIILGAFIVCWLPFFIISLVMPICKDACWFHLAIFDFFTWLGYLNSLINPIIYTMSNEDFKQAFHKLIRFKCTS
T1 sequence (P28221 whole entry): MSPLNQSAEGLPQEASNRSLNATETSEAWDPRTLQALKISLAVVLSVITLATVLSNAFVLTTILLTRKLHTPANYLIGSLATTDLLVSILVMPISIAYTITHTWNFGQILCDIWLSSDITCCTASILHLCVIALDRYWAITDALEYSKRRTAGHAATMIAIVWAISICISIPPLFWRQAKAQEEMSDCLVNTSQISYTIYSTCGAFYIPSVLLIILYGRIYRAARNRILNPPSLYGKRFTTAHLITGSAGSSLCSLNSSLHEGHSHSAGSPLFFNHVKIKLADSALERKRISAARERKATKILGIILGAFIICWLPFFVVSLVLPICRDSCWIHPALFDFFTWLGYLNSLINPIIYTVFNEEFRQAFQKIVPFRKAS

Structure (SMILES)	IC50 [1] [nM]	IC50 [2] [nM]	Selectivity [3]	Efficacy [4] [%]	EC50 [5] [nM]
c1ccc(CNCC2CCN(CCCc3c[nH]c4ccc(-n5cnnc5)cc34)CC2)cc1	1.6	28	18	101	5.6
CN(CC1CCN(CCCc2c[nH]c3ccc(-n4cnnc4)cc23)CC1)C(=O)Nc1ccccc1	5.9	6.2	1.1	–	–
C[C@@H](O)[C@H](NC1CCN(CCCc2c[nH]c3ccc(-n4cnnc4)cc23)CC1)c1ccccc1	0.9	48	53	85	1
CC(=O)Nc1ccc(CCNC2CCN(CCCc3c[nH]c4ccc(-n5cnnc5)cc34)CC2)cc1	12	170	14	–	–
O=S(=O)(NCC1CCN(CCCc2c[nH]c3ccc(-n4cnnc4)cc23)CC1)c1ccccc1	6.2	60	10	73	12
CN(CC1CCN(CCCc2c[nH]c3ccc(-n4cnnc4)cc23)CC1)S(=O)(=O)c1ccccc1	1.6	18	11	–	–
CC(=O)Nc1ccc(CNCC2CCN(CCCc3c[nH]c4ccc(-n5cnnc5)cc34)CC2)cc1	4.2	8.9	2.1	–	–
CN(CC1CCN(CCCc2c[nH]c3ccc(-n4cnnc4)cc23)CC1)[C@@H](CO)c1ccccc1	6	85	14	–	–
C[C@@H](NCC1CCN(CCCc2c[nH]c3ccc(-n4cnnc4)cc23)CC1)c1ccccc1	1.4	14	10	–	–
NC1CCN(CCCc2c[nH]c3ccc(-n4cnnc4)cc23)CC1	12	63	5.3	–	–
CN(Cc1ccccc1)C1CCN(CCCc2c[nH]c3ccc(-n4cnnc4)cc23)CC1	–	–	67	–	–
CC(=O)Nc1ccc([C@H](C)NCC2CCN(CCCc3c[nH]c4ccc(-n5cnnc5)cc34)CC2)cc1	0.6	9.3	16	99	3
CN(Cc1ccccc1)CC1CCN(CCCc2c[nH]c3ccc(-n4cnnc4)cc23)CC1	0.9	27	30	93	–
OC[C@H](NC1CCN(CCCc2c[nH]c3ccc(-n4cncn4)cc23)CC1)c1ccccc1	4.1	400	98	77	7.4
c1cc(CNC2CCN(CCCc3c[nH]c4ccc(-n5cnnc5)cc34)CC2)co1	4.5	78	17	65	7.1
C[C@@H](NC1CCN(CCCc2c[nH]c3ccc(-n4ccnc4)cc23)CC1)c1ccccc1	4.2	110	26	65	6.2
CC(=O)Nc1ccc(CCN(C)C2CCN(CCCc3c[nH]c4ccc(-n5cnnc5)cc34)CC2)cc1	5.7	66	12	–	–
CC(C)=CCCN(C)C1CCN(CCCc2c[nH]c3ccc(-n4cnnc4)cc23)CC1	2.6	24	9.2	–	–
C[C@@H](NC1CCN(CCCc2c[nH]c3ccc(-n4cncn4)cc23)CC1)c1ccccc1	18	420	23	69	18
CN(Cc1ccc(S(C)(=O)=O)cc1)C1CCN(CCCc2c[nH]c3ccc(-n4cnnc4)cc23)CC1	18	140	7.8	–	–
C=CCN(C)C1CCN(CCCc2c[nH]c3ccc(-n4cnnc4)cc23)CC1	20	320	16	–	–
OC[C@@H](NCC1CCN(CCCc2c[nH]c3ccc(-n4cnnc4)cc23)CC1)c1ccccc1	3.4	34	10	–	–

Structure (SMILES)	IC50 [1] [nM]	IC50 [2] [nM]	Selectivity [3]	Efficacy [4] [%]	EC50 [5] [nM]
COC[C@H](NC1CCN(CCCc2c[nH]c3ccc(-n4cnnc4)cc23)CC1)c1ccc(F)cc1	1.4	89	64	–	–
OC[C@H](NCC1CCN(CCCc2c[nH]c3ccc(-n4cnnc4)cc23)CC1)c1ccccc1	5.9	79	13	–	–
CN(Cc1ccco1)C1CCN(CCCc2c[nH]c3ccc(-n4cnnc4)cc23)CC1	9.3	89	9.6	–	–
C[C@@H](NC1CCN(CCCc2c[nH]c3ccc(-n4cnnc4)cc23)CC1)c1ccccc1	0.4	–	88	90	13
O=C(c1ccc(F)cc1)C1CCN(CCn2c(=O)[nH]c3ccccc3c2=O)CC1 [KETANSERIN]	270	> 10000	> 37	–	–
CC(=O)Nc1ccc([C@@H](C)NCC2CCN(CCCc3c[nH]c4ccc(-n5cnnc5)cc34)CC2)cc1	1.5	8.9	5.9	–	–
C[C@H](NCC1CCN(CCCc2c[nH]c3ccc(-n4cnnc4)cc23)CC1)c1ccccc1	4.4	58	13	–	–
CN(C(=O)Nc1ccccc1)C1CCN(CCCc2c[nH]c3ccc(-n4cnnc4)cc23)CC1	18	140	7.8	–	–
c1cc2[nH]cc(CCN3CCCC3)c2cc1-n1cnnc1	–	–	9	–	–
CN(C1CCN(CCCc2c[nH]c3ccc(-n4cnnc4)cc23)CC1)S(=O)(=O)c1ccccc1	1.5	10	6.7	–	–
OC[C@H](NC1CCN(CCCc2c[nH]c3ccc(-n4cnnc4)cc23)CC1)c1ccccc1	–	–	85	95	1.7
CC(=O)Nc1ccc(C(=O)N(C)CC2CCN(CCCc3c[nH]c4ccc(-n5cnnc5)cc34)CC2)cc1	17	40	2.4	–	–
CN(Cc1ccc(S(C)(=O)=O)cc1)CC1CCN(CCCc2c[nH]c3ccc(-n4cnnc4)cc23)CC1	8.1	66	8.1	–	–
c1ccc(CNC2CCN(CCCc3c[nH]c4ccc(-n5cnnc5)cc34)CC2)nc1	14	76	5.4	–	–
CN(CC1CC1)C1CCN(CCCc2c[nH]c3ccc(-n4cnnc4)cc23)CC1	22	260	12	–	–
O[C@H]1Cc2ccccc2C1NC1CCN(CCCc2c[nH]c3ccc(-n4cnnc4)cc23)CC1 (stereo partly drawn)	37	300	8.1	–	–
CC(=O)Nc1ccc(CN(C)C2CCN(CCCc3c[nH]c4ccc(-n5cnnc5)cc34)CC2)cc1	19	100	5.3	–	–
CNS(=O)(=O)Cc1ccc2[nH]cc(CCCN3CCC(N[C@H](C)c4ccccc4)CC3)c2c1	43	260	6	–	–
c1ccc(NCC2CCN(CCCc3c[nH]c4ccc(-n5cnnc5)cc34)CC2)nc1	1.7	3.3	1.9	–	–
c1cncc(CNC2CCN(CCCc3c[nH]c4ccc(-n5cnnc5)cc34)CC2)c1	35	140	4	–	–
CN(C)C[C@H](NC1CCN(CCCc2c[nH]c3ccc(-n4cnnc4)cc23)CC1)c1ccccc1	1.5	13	8.7	–	–

From ChEMBL document CHEMBL1132157 (J Med Chem, 1999)
